# B1: Adenosine kinase (Toxoplasma gondii), Q9TVW2 (protein)
# chain: MAVDSSNSATGPMRVFAIGNPILDLVAEVPSSFLDEFFLKRGDATLATPEQMRIYSTLDQFNPTSLPGGSALNSVRVVQKLLRKPGSAGYMGAIGDDPRGQVLKELCDKEGLATRFMVAPGQSTGVCAVLINEKERTLCTHLGACGSFRLPEDWTTFASGALIFYATAYTLTATPKNALEVAGYAHGIPNAIFTLNLSAPFCVELYKDAMQSLLLHTNILFGNEEEFAHLAKVHNLVAAEKTALSTANKEHAVEVCTGALRLLTAGQNTGATKLVVMTRGHNPVIAAEQTADGTVVVHEVGVPVVAAEKIVDTNGAGDAFVGGFLYALSQGKTVKQCIMCGNACAQDVIQHVGFSLSFTSLPC
# Assays:
# [1] = Effect of compound on percent survival of human fibroblast cells in culture was determined at 25 uM; type: functional; settings: read-out: Survival
# Method in brief: (§1)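 Uninfected human foreskin fibroblast monolayers (≤30 passages) in RPMI 1640 are attached for at least 24 h at 37 °C in 5% CO2. Compound is added at the same concentrations as in the parasite assay and incubated 48 h. MTT is added for 4 h, formazan is dissolved in DMSO, and absorbance is read at 540 nm; at least triplicates.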
# [2] = Effect of compound on percent survival of human fibroblast cells in culture was determined at 5 uM; type: functional; settings: read-out: Survival; method in brief: as §1
# [3] = Effect of compound on percent survival of human fibroblast cells in culture was determined at 50 uM; type: functional; settings: read-out: Survival; method in brief: as §1
# [4] = Effect of compound on percent survival of human fibroblast cells in culture was determined at 0 uM; type: functional; method in brief: as §1
# [5] = Effect of compound on percent survival of human fibroblast cells in culture was determined at 10 uM; type: functional; settings: read-out: Survival; method in brief: as §1
# Toxoplasma gondii [6] = test: Effect of compound on percent survival of adenosine kinase deficient strain of Toxoplasma gondii (TgAKe-3) grown in human fibroblast cells at 0 uM; type: functional
# Method in brief: (§2)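 Human foreskin fibroblast monolayers (≤30 passages) in RPMI 1640 are infected with tachyzoites at one parasite per cell in 3% FBS for 1 h, then washed, with FBS kept at 10%. Compound is added in 50% ethanol stock (2.5% ethanol final) and incubated 18 h. Medium is replaced with drug-free [5,6-3H]uracil (2 μCi/mL) for 6 h. TCA-precipitable radioactivity is counted; at least triplicates.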
# Toxoplasma gondii [7] = test: Effect of compound on percent survival of adenosine kinase deficient strain of Toxoplasma gondii (TgAKe-3) grown in human fibroblast cells at 10 uM; type: functional; method in brief: as §2
# Toxoplasma gondii [8] = test: Effect of compound on percent survival of adenosine kinase deficient strain of Toxoplasma gondii (TgAKe-3) grown in human fibroblast cells at 25 uM; type: functional; method in brief: as §2
# Toxoplasma gondii [9] = test: Effect of compound on percent survival of adenosine kinase deficient strain of Toxoplasma gondii (TgAKe-3) grown in human fibroblast cells at 5 uM; type: functional; method in brief: as §2
# Toxoplasma gondii [10] = test: Effect of compound on percent survival of adenosine kinase deficient strain of Toxoplasma gondii (TgAKe-3) grown in human fibroblast cells at 50 uM; type: functional; method in brief: as §2
# Toxoplasma gondii [11] = test: Effect of compound on percent survival of wild type (RH) strain of Toxoplasma gondii grown in human fibroblast cells at 0 uM; type: functional; method in brief: as §2
# Toxoplasma gondii [12] = test: Effect of compound on percent survival of wild type (RH) strain of Toxoplasma gondii grown in human fibroblast cells at 10 uM; type: functional; method in brief: as §2
# Toxoplasma gondii [13] = test: Effect of compound on percent survival of wild type (RH) strain of Toxoplasma gondii grown in human fibroblast cells at 25 uM; type: functional; method in brief: as §2
# Toxoplasma gondii [14] = test: Effect of compound on percent survival of wild type (RH) strain of Toxoplasma gondii grown in human fibroblast cells at 5 uM; type: functional; method in brief: as §2
# Toxoplasma gondii [15] = test: Effect of compound on percent survival of wild type (RH) strain of Toxoplasma gondii grown in human fibroblast cells at 50 uM; type: functional; method in brief: as §2
# [16] = substrate: CC(C)(C)c1ccc(CSc2ncnc3c2ncn3[C@@H]2O[C@H](CO)[C@@H](O)[C@H]2O)cc1; test: (§3) Binding affinity at Toxoplasma gondii adenosine kinase.
# Method in brief: (§4)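 Purified recombinant T. gondii adenosine kinase was expressed in E. coli BL21(DE3)pLysS and purified on two Q-Sepharose columns. The assay contained 50 mM Tris-Cl pH 7.4, 2.5 mM ATP, 5 mM MgCl2, 5 mM creatine phosphate, creatine kinase and 5 μM [8-14C]adenosine, with varied analogue concentrations. Incubation was at 37 °C, stopped by boiling. [14C]AMP was resolved by TLC. Apparent Ki from Dixon plots was taken as apparent Km.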
# [17] = substrate: COC(=O)c1ccc(CSc2ncnc3c2ncn3[C@@H]2O[C@H](CO)[C@@H](O)[C@H]2O)cc1; test: as §3; method in brief: as §4
# [18] = substrate: COc1ccc(CSc2ncnc3c2ncn3[C@@H]2O[C@H](CO)[C@@H](O)[C@H]2O)cc1; test: as §3; method in brief: as §4
# [19] = substrate: Cc1cc(C)c(CSc2ncnc3c2ncn3[C@@H]2O[C@H](CO)[C@@H](O)[C@H]2O)c(C)c1; test: as §3; method in brief: as §4
# [20] = substrate: Cc1ccc(CSc2ncnc3c2ncn3[C@@H]2O[C@H](CO)[C@@H](O)[C@H]2O)cc1; test: as §3; method in brief: as §4
# [21] = substrate: Cc1cccc(CSc2ncnc3c2ncn3[C@@H]2O[C@H](CO)[C@@H](O)[C@H]2O)c1; test: as §3; method in brief: as §4
# [22] = substrate: Cc1ccccc1CSc1ncnc2c1ncn2[C@@H]1O[C@H](CO)[C@@H](O)[C@H]1O; test: as §3; method in brief: as §4
# [23] = substrate: N#Cc1ccc(CSc2ncnc3c2ncn3[C@@H]2O[C@H](CO)[C@@H](O)[C@H]2O)cc1; test: as §3; method in brief: as §4
# [24] = substrate: Nc1ncnc2c1ncn2[C@@H]1O[C@H](CO)[C@@H](O)[C@H]1O; test: as §3; method in brief: as §4
# [25] = substrate: O=[N+]([O-])c1ccc(CSc2ncnc3c2ncn3[C@@H]2O[C@H](CO)[C@@H](O)[C@H]2O)cc1; test: as §3; method in brief: as §4
# [26] = substrate: O=[N+]([O-])c1cccc(CSc2ncnc3c2ncn3[C@@H]2O[C@H](CO)[C@@H](O)[C@H]2O)c1; test: as §3; method in brief: as §4
# [27] = substrate: OC[C@H]1O[C@@H](n2cnc3c(SCc4c(F)cccc4Cl)ncnc32)[C@H](O)[C@@H]1O; test: as §3; method in brief: as §4
# [28] = substrate: OC[C@H]1O[C@@H](n2cnc3c(SCc4ccc(Br)cc4)ncnc32)[C@H](O)[C@@H]1O; test: as §3; method in brief: as §4
# [29] = substrate: OC[C@H]1O[C@@H](n2cnc3c(SCc4ccc(Cl)c(Cl)c4)ncnc32)[C@H](O)[C@@H]1O; test: as §3; method in brief: as §4
# [30] = substrate: OC[C@H]1O[C@@H](n2cnc3c(SCc4ccc(Cl)cc4)ncnc32)[C@H](O)[C@@H]1O; test: as §3; method in brief: as §4
# [31] = substrate: OC[C@H]1O[C@@H](n2cnc3c(SCc4ccc(Cl)cc4Cl)ncnc32)[C@H](O)[C@@H]1O; test: as §3; method in brief: as §4
# [32] = substrate: OC[C@H]1O[C@@H](n2cnc3c(SCc4ccc(F)cc4)ncnc32)[C@H](O)[C@@H]1O; test: as §3; method in brief: as §4
# [33] = substrate: OC[C@H]1O[C@@H](n2cnc3c(SCc4ccc(OC(F)(F)F)cc4)ncnc32)[C@H](O)[C@@H]1O; test: as §3; method in brief: as §4
# [34] = substrate: OC[C@H]1O[C@@H](n2cnc3c(SCc4cccc(C(F)(F)F)c4)ncnc32)[C@H](O)[C@@H]1O; test: as §3; method in brief: as §4
# [35] = substrate: OC[C@H]1O[C@@H](n2cnc3c(SCc4ccccc4)ncnc32)[C@H](O)[C@@H]1O; test: as §3; method in brief: as §4
# [36] = substrate: OC[C@H]1O[C@@H](n2cnc3c(SCc4ccccc4Cl)ncnc32)[C@H](O)[C@@H]1O; test: as §3; method in brief: as §4
molecule,measurement,setting,value
OC[C@H]1O[C@@H](n2cnc3c(SCc4ccc(OC(F)(F)F)cc4)ncnc32)[C@H](O)[C@@H]1O,viability at 25 µM,[1],97.4%
same,viability at 5 µM,[2],100%
same,viability at 50 µM,[3],98.6%
same,Survival,[4],100%
same,viability at 10 µM,[5],99.9%
same,Survival,Toxoplasma gondii [6],100%
same,survival at 10 µM,Toxoplasma gondii [7],100%
same,survival at 25 µM,Toxoplasma gondii [8],97.6%
same,survival at 5 µM,Toxoplasma gondii [9],100%
same,survival at 50 µM,Toxoplasma gondii [10],95.1%
same,Survival,Toxoplasma gondii [11],100%
same,survival at 10 µM,Toxoplasma gondii [12],64.9%
same,survival at 25 µM,Toxoplasma gondii [13],54.5%
same,survival at 5 µM,Toxoplasma gondii [14],93.1%
same,survival at 50 µM,Toxoplasma gondii [15],44%
OC[C@H]1O[C@@H](n2cnc3c(SCc4ccc(Cl)cc4Cl)ncnc32)[C@H](O)[C@@H]1O,viability at 25 µM,[1],94%
same,viability at 5 µM,[2],98.1%
same,viability at 50 µM,[3],99.5%
same,Survival,[4],100%
same,viability at 10 µM,[5],99.2%
same,Survival,Toxoplasma gondii [6],100%
same,survival at 10 µM,Toxoplasma gondii [7],100%
same,survival at 25 µM,Toxoplasma gondii [8],100%
same,survival at 5 µM,Toxoplasma gondii [9],100%
same,survival at 50 µM,Toxoplasma gondii [10],100%
same,Survival,Toxoplasma gondii [11],100%
same,survival at 10 µM,Toxoplasma gondii [12],79.1%
same,survival at 25 µM,Toxoplasma gondii [13],34.5%
same,survival at 5 µM,Toxoplasma gondii [14],94.8%
same,survival at 50 µM,Toxoplasma gondii [15],0%
CC(C)(C)c1ccc(CSc2ncnc3c2ncn3[C@@H]2O[C@H](CO)[C@@H](O)[C@H]2O)cc1,viability at 25 µM,[1],100%
same,viability at 5 µM,[2],97.4%
same,viability at 50 µM,[3],99.7%
same,Survival,[4],100%
same,viability at 10 µM,[5],100%
same,Survival,Toxoplasma gondii [6],100%
same,survival at 10 µM,Toxoplasma gondii [7],100%
same,survival at 25 µM,Toxoplasma gondii [8],100%
same,survival at 5 µM,Toxoplasma gondii [9],100%
same,survival at 50 µM,Toxoplasma gondii [10],100%
same,Survival,Toxoplasma gondii [11],100%
same,survival at 10 µM,Toxoplasma gondii [12],71.7%
same,survival at 25 µM,Toxoplasma gondii [13],47.2%
same,survival at 5 µM,Toxoplasma gondii [14],83.3%
same,survival at 50 µM,Toxoplasma gondii [15],12.2%
CCc1nc(N)nc(N)c1-c1ccc(Cl)cc1 [PYRIMETHAMINE],viability at 25 µM,[1],100%
same,viability at 5 µM,[2],100%
same,viability at 50 µM,[3],100%
same,Survival,[4],100%
same,viability at 10 µM,[5],98.8%
same,Survival,Toxoplasma gondii [11],100%
same,survival at 10 µM,Toxoplasma gondii [12],36.3%
same,survival at 25 µM,Toxoplasma gondii [13],11.8%
same,survival at 5 µM,Toxoplasma gondii [14],53.8%
same,survival at 50 µM,Toxoplasma gondii [15],6.9%
Nc1ccc(S(=O)(=O)Nc2ncccn2)cc1 [SULFADIAZINE],viability at 25 µM,[1],99.8%
same,viability at 5 µM,[2],98.2%
same,viability at 50 µM,[3],100%
same,Survival,[4],100%
same,viability at 10 µM,[5],99.7%
same,Survival,Toxoplasma gondii [11],100%
same,survival at 10 µM,Toxoplasma gondii [12],64.5%
same,survival at 25 µM,Toxoplasma gondii [13],59.2%
same,survival at 5 µM,Toxoplasma gondii [14],75.7%
same,survival at 50 µM,Toxoplasma gondii [15],46.6%
B1,Km,[16],113 µM
same,Km,[17],96.1 µM
same,Km,[18],2.6 µM
same,Km,[19],150 µM
same,Km,[20],3.3 µM
same,Km,[21],1.3 µM
same,Km,[22],1.5 µM
same,Km,[23],0.9 µM
same,Km,[24],2.4 µM
same,Km,[25],1.1 µM
same,Km,[26],3 µM
same,Km,[27],37.7 µM
same,Km,[28],7.5 µM
same,Km,[29],2.5 µM
same,Km,[30],2.1 µM
same,Km,[31],0.7 µM
same,Km,[32],1.2 µM
same,Km,[33],141 µM
same,Km,[34],2.9 µM
same,Km,[35],2.4 µM
same,Km,[36],1.4 µM

# — ChEMBL document CHEMBL1149142, “Synthesis, biological activity and molecular modeling of 6-benzylthioinosine analogues as subversive substrates of Toxoplasma gondii adenosine kinase” (2004)
